Experiments:
[1] = target: T1, Alpha-1A adrenergic receptor (Homo sapiens, UniProt P35348); assay: Intrinsic activity at alpha1A adrenergic receptor (unknown origin) assessed as inhibition of agonist induced effect preincubated for 30 mins followed by agonist addition measured after 5 hrs in presence of CCF4-AM by cell based beta lactamase reporter gene assay
T1 sequence (P35348 whole entry): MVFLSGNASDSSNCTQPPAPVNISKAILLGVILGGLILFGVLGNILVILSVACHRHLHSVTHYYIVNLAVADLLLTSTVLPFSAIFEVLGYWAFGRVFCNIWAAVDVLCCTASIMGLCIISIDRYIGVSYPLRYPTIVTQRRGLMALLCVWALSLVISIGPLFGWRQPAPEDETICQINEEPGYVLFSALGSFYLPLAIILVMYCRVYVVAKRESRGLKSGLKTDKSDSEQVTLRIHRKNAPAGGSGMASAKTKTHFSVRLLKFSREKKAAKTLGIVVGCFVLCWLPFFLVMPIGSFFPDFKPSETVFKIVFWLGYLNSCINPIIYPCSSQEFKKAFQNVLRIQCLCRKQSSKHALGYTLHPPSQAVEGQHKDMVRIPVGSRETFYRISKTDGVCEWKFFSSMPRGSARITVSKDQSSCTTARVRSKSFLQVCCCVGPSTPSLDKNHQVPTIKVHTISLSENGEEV
In short: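 Antagonist mode: 8 compound concentrations (10^-4–10^-11 M), then after 30 min standard agonist at EC80. Incubated 5 h at 37 °C/5% CO2, then loaded with CCF4-AM FRET substrate for 2 h at room temperature. Fluorescence read-out. Mean EC50 from three experiments.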

[2] = target: T2, Adrenergic receptor alpha-1 (Rattus norvegicus, UniProt P15823+P23944+P43140); assay: Displacement of [3H]-Prazosin from alpha1 adrenergic receptor in rat brain cerebral cortex membranes by liquid scintillation counting analysis; type: cell membranes, Membrane
T2 sequence (P15823 whole entry): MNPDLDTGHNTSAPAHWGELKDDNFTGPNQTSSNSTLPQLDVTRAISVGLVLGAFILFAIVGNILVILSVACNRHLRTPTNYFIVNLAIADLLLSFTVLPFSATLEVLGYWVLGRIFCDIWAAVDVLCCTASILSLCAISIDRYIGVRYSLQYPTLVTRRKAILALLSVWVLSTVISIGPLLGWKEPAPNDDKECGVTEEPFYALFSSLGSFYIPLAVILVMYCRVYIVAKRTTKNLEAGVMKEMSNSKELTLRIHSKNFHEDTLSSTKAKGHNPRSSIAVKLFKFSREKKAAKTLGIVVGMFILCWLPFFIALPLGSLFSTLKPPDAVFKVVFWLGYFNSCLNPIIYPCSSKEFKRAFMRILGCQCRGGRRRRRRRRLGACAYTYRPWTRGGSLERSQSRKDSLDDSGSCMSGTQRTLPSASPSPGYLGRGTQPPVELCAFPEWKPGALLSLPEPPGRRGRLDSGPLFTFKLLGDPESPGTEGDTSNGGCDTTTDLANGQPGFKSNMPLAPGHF
T2 sequence (P23944 whole entry): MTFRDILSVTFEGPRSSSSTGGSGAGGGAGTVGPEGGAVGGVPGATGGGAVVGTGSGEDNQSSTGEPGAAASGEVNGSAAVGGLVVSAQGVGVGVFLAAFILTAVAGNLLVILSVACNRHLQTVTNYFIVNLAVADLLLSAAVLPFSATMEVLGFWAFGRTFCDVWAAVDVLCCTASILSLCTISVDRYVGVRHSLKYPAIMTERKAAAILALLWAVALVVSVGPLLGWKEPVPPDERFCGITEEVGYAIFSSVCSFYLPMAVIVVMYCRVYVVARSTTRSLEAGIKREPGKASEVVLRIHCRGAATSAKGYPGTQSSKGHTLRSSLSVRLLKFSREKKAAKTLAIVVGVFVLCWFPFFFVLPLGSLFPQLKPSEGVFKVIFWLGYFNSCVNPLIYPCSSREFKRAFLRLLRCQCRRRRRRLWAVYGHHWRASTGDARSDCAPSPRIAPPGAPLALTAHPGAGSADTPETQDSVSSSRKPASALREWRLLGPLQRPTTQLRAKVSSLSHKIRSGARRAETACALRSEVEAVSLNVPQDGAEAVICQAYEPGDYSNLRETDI
T2 sequence (P43140 whole entry): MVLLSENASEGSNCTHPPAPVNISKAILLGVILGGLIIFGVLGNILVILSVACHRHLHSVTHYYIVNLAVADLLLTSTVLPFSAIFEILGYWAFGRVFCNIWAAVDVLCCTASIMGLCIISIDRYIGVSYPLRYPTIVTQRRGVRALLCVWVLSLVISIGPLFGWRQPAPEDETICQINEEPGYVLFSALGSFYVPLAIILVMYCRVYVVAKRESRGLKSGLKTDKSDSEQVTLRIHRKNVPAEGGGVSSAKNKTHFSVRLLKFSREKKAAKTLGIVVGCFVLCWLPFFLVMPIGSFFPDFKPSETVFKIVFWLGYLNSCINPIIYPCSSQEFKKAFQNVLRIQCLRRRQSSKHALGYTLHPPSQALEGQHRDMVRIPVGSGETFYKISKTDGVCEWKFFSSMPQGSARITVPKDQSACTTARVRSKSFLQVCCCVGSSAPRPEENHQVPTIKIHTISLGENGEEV
In short: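 Rat cerebral cortex homogenized in ice-cold 50 mM Tris–HCl (pH 7.6), spun at 20,000 g for 20 min (0–4 °C), resuspended and spun again. Membranes incubated with 0.2 nM [3H]-prazosin (α1) or 2 nM [3H]-clonidine (α2) and seven to eight compound concentrations (10^-11 to 10^-4 M). Non-specific binding defined with 10 µM phentolamine (prazosin) or 10 µM clonidine (clonidine). Ended by GF/C filtration, counted by liquid scintillation. Run in duplicate; Ki from two independent experiments.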

SMILES | EC50 [1] | Ki [2]
COc1ccccc1OCCN1CCC(CNS(=O)(=O)c2cc(Cl)ccc2F)CC1 | 148 nM | 56 nM
COc1ccc(S(=O)(=O)NC2CCN(CCOc3ccccc3OC)CC2)cc1OC | 192 nM | 99 nM
COc1ccccc1OCCN1CCC(CNS(=O)(=O)c2cccc(Cl)c2)CC1 | 121 nM | 46 nM
COc1ccc(S(=O)(=O)NCC2CCN(CCOc3ccccc3OC)CC2)cc1OC | 161 nM | 81 nM
COc1ccccc1OCCN1CCC(CNS(=O)(=O)c2cncc3ccccc23)CC1 | 140 nM | 90 nM

The next molecules have a lower EC50 [1] than those just listed; values first:

EC50 [1] | Ki [2] | SMILES
99.7 nM | 52 nM | COc1ccccc1OCCN1CCC(NS(=O)(=O)c2cncc3ccccc23)CC1
11.1 nM | 71 nM | CC(C)Oc1ccccc1OCCN1CCC(CNS(=O)(=O)c2cccc(Cl)c2F)CC1
34.1 nM | 95 nM | CC(C)Oc1ccccc1OCCN1CCC(CNS(=O)(=O)c2cccc3cccnc23)CC1
84.2 nM | 48 nM | COc1ccccc1OCCN1CCC(CNS(=O)(=O)c2cccc(Cl)c2F)CC1
